This passage reports Diuretic activity, HR and MABP results from ChEMBL document CHEMBL1122545, “N2-(4-Substituted-2,6-dichlorophenyl)-N1,N1-dimethylformamidines as antihypertensive and diuretic agents” (J Med Chem, 1984).

Data set [1] in a line: Diuretic activity was determined expressed as Na+(sodium) excreted in milli equivalents was reported for a duration of 5 hours after administration of a dose of 25 mg/Kg. The following applies: in vivo. The class given is ADME, Urine. The method in brief:
(§1)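 Male SH rats (Okamoto strain), 16 weeks old, dosed orally by gavage with compound dispersed in 3% starch in normal saline at 2 mL/kg. Oral normal saline load, then individual metabolism cages; 0-5 h urine collected, Na+ and K+ measured by flame photometry. Rats redosed at 24 h without the saline load. MABP and HR taken by femoral arterial puncture under local anesthetic 4 h after the second dose.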

Data set [2] can be described thus: Diuretic activity was determined expressed as volume of urine excreted in mL was reported at a dose of 25 mg/Kg. Type of data set: ADME. The following applies: in vivo. The method in brief: as §1
For data set [3], the system named is Rattus norvegicus. Description: Diuretic activity was determined in SH rats expressed as K(+) (potassium) excreted in milli equivalents was reported for a duration of 5 hours after administration of a dose of 25 mg/Kg. The following applies: in vivo. The class given is ADME, organism-based, Urine. The method in brief: as §1
The test system of data set [4] is Rattus norvegicus. Description: Antihypertensive activity determined as heart rate in SH rats, was reported at a dose of 25 mg/Kg. The class given is functional. Summed up:
as §1

Data set [5] concerns Rattus norvegicus. Nature of the data set: Antihypertensive activity in SH rats, and mean arterial blood pressure was reported at a dose of 25 mg/Kg. The class given is functional, Artery. Summed up: as §1
Data set [6] is described as follows: Diuretic activity was determined expressed as volume of urine excreted in mL was reported at a dose of 10 mg/Kg. Type of data set: ADME. The following applies: in vivo. Summed up:
as §1

The test system of data set [7] is Rattus norvegicus. Description: Diuretic activity was determined in SH rats expressed as K(+) (potassium) excreted in milli equivalents was reported for a duration of 5 hours after administration of a dose of 10 mg/Kg. The following applies: in vivo. The class given is ADME, organism-based, Urine. The method in brief: as §1
Data set [8] relates to Rattus norvegicus. Description: Diuretic activity was determined in SH rats expressed as K(+) (potassium) excreted in milli equivalents was reported for a duration of 5 hours after administration of a dose of 25 mg/Kg. Type of data set: ADME, organism-based, Urine. The settings on record: in vivo. Summed up: as §1
The nature of data set [9]: Diuretic activity was determined expressed as Na+(sodium) excreted in milli equivalents was reported for a duration of 5 hours after administration of a dose of 10 mg/Kg. The class given is ADME, Urine. The settings on record: in vivo. Summed up:
as §1

Data set [10] deals with Rattus norvegicus. Nature of the data set: Antihypertensive activity determined as heart rate in SH rats, was reported at a dose of 10 mg/Kg. The class given is functional. Summed up:
as §1

In data set [11] the test system is Rattus norvegicus. Description: Antihypertensive activity in SH rats, and mean arterial blood pressure was reported at a dose of 10 mg/Kg. Type of data set: functional, Artery. The method in brief: as §1

Turning to `Cc1cc(N(C)C)ccc1CNc1cc(Cl)c(/N=C/N(C)C)c(Cl)c1`, the values for the Diuretic activity (in data set [1]; in [2]; in the data set on Rattus norvegicus [3]) were 2.59 m equiv, 25.5 mL and 0.6 m equiv, respectively. The molecule further registered an HR in the data set on Rattus norvegicus [4] of 270 beats min-1. In addition, in the data set on Rattus norvegicus [5], the MABP is recorded as 138 mmHg.
Turning to `COc1cc(N(C)C)ccc1CNc1cc(Cl)c(/N=C/N(C)C)c(Cl)c1`, the Diuretic activity in [1] amounted to 2.16 m equiv; in data set [6] it was 14.8 mL; in data set [2], 22.5 mL; in the data set with Rattus norvegicus [7], 0.48 m equiv; in the data set on Rattus norvegicus [8], 0.75 m equiv; in data set [9] it was 1.29 m equiv. Moreover, the results for the HR with Rattus norvegicus [10] and with Rattus norvegicus [4] were 450 beats min-1 and 270 beats min-1, respectively. For the same molecule, the MABP with Rattus norvegicus [11] is given as 132 mmHg; in the data set with Rattus norvegicus [5], 114 mmHg.
